Experiment [1] addresses Calcium/calmodulin-dependent protein kinase type II subunit delta (Homo sapiens) (UniProt Q13557). Briefly: Binding affinity to wild-type human partial length CAMK2D (M1 to E329 residues) expressed in bacterial expression system assessed as residual binding level at 1 uM by Kinomescan method relative to control.
Experiment [2] has as its target Casein kinase I isoform gamma-3 (Homo sapiens) (UniProt Q9Y6M4). Put plainly: Binding affinity to wild-type human full length CSNK1G3 (M1 to K447 residues) expressed in bacterial expression system assessed as residual binding level at 1 uM by Kinomescan method relative to control. An outline of the steps: (§1)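 Active-site-directed KinomeScan competition binding panel covering 468 kinases, compound tested at 1 μM. Each readout is the kinase signal remaining with compound, expressed as a percentage of the DMSO control. […]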

For experiment [3], the target named is Death-associated protein kinase 2 (Homo sapiens) (UniProt Q9UIK4). Put plainly: Binding affinity to wild-type human full length DAPK2 (M1 to S370 residues) expressed in bacterial expression system assessed as residual binding level at 1 uM by Kinomescan method relative to control. An outline of the steps:
as §1

Experiment [4] concerns the target Ephrin type-A receptor 3 (Homo sapiens) (UniProt P29320). Put plainly: Binding affinity to wild-type human partial length EPHA3 (D604 to K889 residues) expressed in bacterial expression system assessed as residual binding level at 1 uM by Kinomescan method relative to control. Put shortly:
(§2)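 Active-site-directed competition binding panel of 468 kinases (KinomeScan), compound at 1 μM. The read-out is kinase remaining bound, given as a percentage of the DMSO control. […]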

Experiment [5] has as its system Receptor-type tyrosine-protein kinase FLT3 (Homo sapiens), P36888 [K663Q]. Briefly: Binding affinity to human partial length FLT3 K663Q mutant (V592 to Y969 residues) expressed in bacterial expression system assessed as residual binding level at 1 uM by Kinomescan method relative to control. An outline of the steps: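 KinomeScan active site-directed competition binding panel (468 kinases), compound tested at 1 μM. Result expressed as remaining kinase signal versus DMSO control (percent of control).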

The target in experiment [6] is G protein-coupled receptor kinase 3 (Homo sapiens) (UniProt P35626). Briefly: Binding affinity to wild-type human full length GRK3 (M1 to L688 residues) expressed in mammalian expression system assessed as residual binding level at 1 uM by Kinomescan method relative to control. Put shortly:
as §1

The target in experiment [7] is Hormonally up-regulated neu tumor-associated kinase (Homo sapiens) (UniProt P57058). Put plainly: Binding affinity to wild-type human partial length HUNK (A31 to K354 residues) expressed in bacterial expression system assessed as residual binding level at 1 uM by Kinomescan method relative to control.
Experiment [8] concerns the target Mitogen-activated protein kinase kinase kinase 2 (Homo sapiens) (UniProt Q9Y2U5). Put plainly: Binding affinity to wild-type human partial length MAP3K2 (S315 to H619 residues) expressed in mammalian expression system assessed as residual binding level at 1 uM by Kinomescan method relative to control. An outline of the steps: as §2
The target in experiment [9] is Dual specificity mitogen-activated protein kinase kinase 4 (Homo sapiens) (UniProt P45985). Briefly: Binding affinity to wild-type human partial length MEK4 (S84 to D399 residues) expressed in mammalian expression system assessed as residual binding level at 1 uM by Kinomescan method relative to control.
The target of experiment [10] is Mitogen-activated protein kinase kinase kinase 9 (Homo sapiens) (UniProt P80192). Briefly: Binding affinity to wild-type human partial length MLK1 (V88 to W426 residues) expressed in bacterial expression system assessed as residual binding level at 1 uM by Kinomescan method relative to control.
Experiment [11] deals with Serine/threonine-protein kinase 3 (Homo sapiens) (UniProt Q13188). Briefly: Binding affinity to wild-type human partial length MST2 (D17 to E318 residues) expressed in bacterial expression system assessed as residual binding level at 1 uM by Kinomescan method relative to control.
In experiment [12] the target is Protein kinase C eta type (Homo sapiens) (UniProt P24723). Put plainly: Binding affinity to wild-type human partial length PRKCH (S324 to P683 residues) expressed in bacterial expression system assessed as residual binding level at 1 uM by Kinomescan method relative to control.
The target in experiment [13] is cGMP-dependent protein kinase 2 (Homo sapiens) (UniProt Q13237). Put plainly: Binding affinity to wild-type human partial length PRKG2 (S422 to F762 residues) expressed in mammalian expression system assessed as residual binding level at 1 uM by Kinomescan method relative to control.
The target of experiment [14] is Receptor-interacting serine/threonine-protein kinase 4 (Homo sapiens) (UniProt P57078). Briefly: Binding affinity to wild-type human partial length RIPK4 (M1 to V303 residues) expressed in mammalian expression system assessed as residual binding level at 1 uM by Kinomescan method relative to control.
Experiment [15] has as its target Ribosomal protein S6 kinase alpha-4 (Homo sapiens) (UniProt O75676). Briefly: Binding affinity to wild-type human partial length N-terminal RPS6KA4 kinase domain 1 expressed in bacterial expression system assessed as residual binding level at 1 uM by Kinomescan method relative to control.
Experiment [16] has as its target Ribosomal protein S6 kinase alpha-5 (Homo sapiens) (UniProt O75582). Put plainly: Binding affinity to wild-type human partial length N- terminal RPS6KA5 kinase domain 1 expressed in bacterial expression system assessed as residual binding level at 1 uM by Kinomescan method relative to control.
The target in experiment [17] is Serine/threonine-protein kinase TAO1 (Homo sapiens) (UniProt Q7L7X3). Put plainly: Binding affinity to wild-type human partial length TAOK1 (M1 to A320 residues) expressed in mammalian expression system assessed as residual binding level at 1 uM by Kinomescan method relative to control.
Experiment [18] addresses Serine/threonine-protein kinase TAO3 (Homo sapiens) (UniProt Q9H2K8). Put plainly: Binding affinity to wild-type human partial length TAOK3 (M1 to T316 residues) expressed in mammalian expression system assessed as residual binding level at 1 uM by Kinomescan method relative to control.
Experiment [19] has as its target NT-3 growth factor receptor (Homo sapiens) (UniProt Q16288). Briefly: Binding affinity to wild-type human partial length TRKC (Q531 to G825 residues) expressed in mammalian expression system assessed as residual binding level at 1 uM by Kinomescan method relative to control.
Experiment [20] has as its target Vascular endothelial growth factor receptor 2 (Homo sapiens) (UniProt P35968). Briefly: Binding affinity to wild-type human partial length VEGFR2 (R787 to P1253 residues) expressed in mammalian expression system assessed as residual binding level at 1 uM by Kinomescan method relative to control. An outline of the steps:
(§3)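 Active site-directed competition binding panel (KinomeScan, 468 kinases). Test compound at 1 μM. Read-out is kinase binding remaining versus DMSO control, expressed as percent of control. Scores above 35% are treated as weak binding.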

For experiment [21], the target named is Phosphatidylinositol 3-kinase catalytic subunit type 3 (Homo sapiens) (UniProt Q8NEB9). Put plainly: Binding affinity to wild-type human partial length VPS34 (S282 to H879 residues) expressed in mammalian expression system assessed as residual binding level at 1 uM by Kinomescan method relative to control. An outline of the steps: as §3
Experiment [22] addresses Serine/threonine-protein kinase 32C (Homo sapiens) (UniProt Q86UX6). Put plainly: Binding affinity to wild-type human partial length YANK3 (M68 to G486 residues) expressed in bacterial expression system assessed as residual binding level at 1 uM by Kinomescan method relative to control.

These results are taken from ChEMBL document CHEMBL4354843, “Structure-Based Design of a Potent and Selective Covalent Inhibitor for SRC Kinase That Targets a P-Loop Cysteine” (J Med Chem, 2020).

Structures are written as SMILES.

Protein kinase C eta type (Homo sapiens), sequence (P24723 whole entry, the tested form may be a part): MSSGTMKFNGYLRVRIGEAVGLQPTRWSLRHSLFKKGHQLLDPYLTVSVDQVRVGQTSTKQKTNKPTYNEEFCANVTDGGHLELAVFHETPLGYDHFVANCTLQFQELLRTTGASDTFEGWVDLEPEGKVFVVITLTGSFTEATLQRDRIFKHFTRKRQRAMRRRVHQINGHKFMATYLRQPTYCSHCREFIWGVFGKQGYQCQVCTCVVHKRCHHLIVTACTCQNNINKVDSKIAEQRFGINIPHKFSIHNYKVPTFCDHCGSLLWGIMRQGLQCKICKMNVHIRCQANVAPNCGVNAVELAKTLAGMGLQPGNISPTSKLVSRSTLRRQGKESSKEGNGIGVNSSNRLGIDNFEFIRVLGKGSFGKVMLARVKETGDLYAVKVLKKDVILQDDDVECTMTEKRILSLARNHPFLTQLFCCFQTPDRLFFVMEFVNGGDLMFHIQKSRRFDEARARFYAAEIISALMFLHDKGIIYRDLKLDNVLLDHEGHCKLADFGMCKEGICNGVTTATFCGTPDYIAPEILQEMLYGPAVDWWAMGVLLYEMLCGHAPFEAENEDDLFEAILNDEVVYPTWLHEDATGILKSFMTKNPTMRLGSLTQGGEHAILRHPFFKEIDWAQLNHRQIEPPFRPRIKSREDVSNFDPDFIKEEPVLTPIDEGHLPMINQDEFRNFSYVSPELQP
Dual specificity mitogen-activated protein kinase kinase 4 (Homo sapiens), sequence (P45985 whole entry, the tested form may be a part): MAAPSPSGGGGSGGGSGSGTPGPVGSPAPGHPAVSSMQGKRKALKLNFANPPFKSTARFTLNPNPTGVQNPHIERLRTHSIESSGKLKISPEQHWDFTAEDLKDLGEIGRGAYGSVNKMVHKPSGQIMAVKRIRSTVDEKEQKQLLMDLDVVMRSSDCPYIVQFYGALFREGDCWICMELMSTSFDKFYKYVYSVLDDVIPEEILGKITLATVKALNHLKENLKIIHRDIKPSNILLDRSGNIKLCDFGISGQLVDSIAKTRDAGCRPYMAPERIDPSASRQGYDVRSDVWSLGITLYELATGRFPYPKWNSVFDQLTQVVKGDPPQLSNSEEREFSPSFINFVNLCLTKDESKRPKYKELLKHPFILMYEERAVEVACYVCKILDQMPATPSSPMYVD
Ribosomal protein S6 kinase alpha-4 (Homo sapiens), sequence (O75676 whole entry, looked up, the tested form may be a part): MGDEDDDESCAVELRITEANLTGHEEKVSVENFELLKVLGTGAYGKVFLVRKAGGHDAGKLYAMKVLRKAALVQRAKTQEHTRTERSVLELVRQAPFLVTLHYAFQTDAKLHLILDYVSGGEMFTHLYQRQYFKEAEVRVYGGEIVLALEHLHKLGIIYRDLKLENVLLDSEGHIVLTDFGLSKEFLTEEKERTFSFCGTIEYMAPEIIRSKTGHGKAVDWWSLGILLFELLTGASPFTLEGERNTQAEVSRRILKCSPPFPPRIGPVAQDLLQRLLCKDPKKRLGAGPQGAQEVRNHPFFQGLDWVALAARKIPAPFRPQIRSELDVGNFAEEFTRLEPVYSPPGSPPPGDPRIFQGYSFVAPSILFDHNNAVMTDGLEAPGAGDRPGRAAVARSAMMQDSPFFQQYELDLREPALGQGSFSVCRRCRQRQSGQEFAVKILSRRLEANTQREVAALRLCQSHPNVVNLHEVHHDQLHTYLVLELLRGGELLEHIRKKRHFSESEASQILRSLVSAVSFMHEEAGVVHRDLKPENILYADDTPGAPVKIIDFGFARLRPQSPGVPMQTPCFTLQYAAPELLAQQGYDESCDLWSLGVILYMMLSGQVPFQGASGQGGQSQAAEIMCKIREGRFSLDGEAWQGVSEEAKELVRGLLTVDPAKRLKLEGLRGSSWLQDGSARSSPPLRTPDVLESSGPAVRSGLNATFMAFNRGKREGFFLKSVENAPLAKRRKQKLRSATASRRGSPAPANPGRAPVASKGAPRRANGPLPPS
Hormonally up-regulated neu tumor-associated kinase (Homo sapiens), sequence (P57058 whole entry, the tested form may be a part): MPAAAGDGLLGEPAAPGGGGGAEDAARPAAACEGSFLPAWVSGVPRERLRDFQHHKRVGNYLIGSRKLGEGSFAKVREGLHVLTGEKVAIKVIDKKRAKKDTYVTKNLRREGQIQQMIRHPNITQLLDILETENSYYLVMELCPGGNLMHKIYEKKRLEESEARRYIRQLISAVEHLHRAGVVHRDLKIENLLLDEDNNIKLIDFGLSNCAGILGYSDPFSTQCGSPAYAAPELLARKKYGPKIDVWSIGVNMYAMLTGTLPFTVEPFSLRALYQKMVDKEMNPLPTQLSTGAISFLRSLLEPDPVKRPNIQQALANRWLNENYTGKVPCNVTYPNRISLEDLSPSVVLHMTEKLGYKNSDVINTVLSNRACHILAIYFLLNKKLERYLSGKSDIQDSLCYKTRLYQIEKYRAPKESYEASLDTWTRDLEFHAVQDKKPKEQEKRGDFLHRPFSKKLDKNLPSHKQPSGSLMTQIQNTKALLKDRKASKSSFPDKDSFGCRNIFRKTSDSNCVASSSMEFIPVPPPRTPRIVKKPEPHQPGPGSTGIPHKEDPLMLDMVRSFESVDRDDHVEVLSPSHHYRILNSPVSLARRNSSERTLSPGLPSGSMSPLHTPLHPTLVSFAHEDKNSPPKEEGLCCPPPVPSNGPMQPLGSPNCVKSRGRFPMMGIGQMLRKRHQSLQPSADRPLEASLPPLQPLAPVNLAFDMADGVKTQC
Receptor-interacting serine/threonine-protein kinase 4 (Homo sapiens), sequence (P57078 whole entry, the tested form may be a part): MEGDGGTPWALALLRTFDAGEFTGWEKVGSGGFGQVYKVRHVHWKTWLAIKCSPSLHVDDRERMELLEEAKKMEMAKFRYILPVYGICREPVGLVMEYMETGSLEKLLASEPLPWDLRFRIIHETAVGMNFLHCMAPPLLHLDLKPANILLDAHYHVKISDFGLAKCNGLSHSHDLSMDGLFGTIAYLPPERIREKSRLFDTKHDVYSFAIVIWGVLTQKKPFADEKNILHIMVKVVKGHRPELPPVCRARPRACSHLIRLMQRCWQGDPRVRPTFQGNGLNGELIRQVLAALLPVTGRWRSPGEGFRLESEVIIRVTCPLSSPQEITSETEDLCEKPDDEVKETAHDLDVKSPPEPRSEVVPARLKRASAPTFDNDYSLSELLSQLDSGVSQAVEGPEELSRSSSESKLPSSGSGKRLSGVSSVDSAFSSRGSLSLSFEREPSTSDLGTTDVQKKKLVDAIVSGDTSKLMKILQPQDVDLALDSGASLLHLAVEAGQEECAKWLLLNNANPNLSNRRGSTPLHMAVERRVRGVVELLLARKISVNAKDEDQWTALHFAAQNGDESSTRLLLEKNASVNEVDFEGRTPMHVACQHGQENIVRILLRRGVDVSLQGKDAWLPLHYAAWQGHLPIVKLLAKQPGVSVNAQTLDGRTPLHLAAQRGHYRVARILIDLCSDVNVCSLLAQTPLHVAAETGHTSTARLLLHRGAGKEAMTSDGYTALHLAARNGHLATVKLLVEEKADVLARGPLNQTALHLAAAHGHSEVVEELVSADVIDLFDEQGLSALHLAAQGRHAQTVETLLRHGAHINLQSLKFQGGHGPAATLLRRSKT
Vascular endothelial growth factor receptor 2 (Homo sapiens), sequence (P35968 whole entry, the tested form may be a part): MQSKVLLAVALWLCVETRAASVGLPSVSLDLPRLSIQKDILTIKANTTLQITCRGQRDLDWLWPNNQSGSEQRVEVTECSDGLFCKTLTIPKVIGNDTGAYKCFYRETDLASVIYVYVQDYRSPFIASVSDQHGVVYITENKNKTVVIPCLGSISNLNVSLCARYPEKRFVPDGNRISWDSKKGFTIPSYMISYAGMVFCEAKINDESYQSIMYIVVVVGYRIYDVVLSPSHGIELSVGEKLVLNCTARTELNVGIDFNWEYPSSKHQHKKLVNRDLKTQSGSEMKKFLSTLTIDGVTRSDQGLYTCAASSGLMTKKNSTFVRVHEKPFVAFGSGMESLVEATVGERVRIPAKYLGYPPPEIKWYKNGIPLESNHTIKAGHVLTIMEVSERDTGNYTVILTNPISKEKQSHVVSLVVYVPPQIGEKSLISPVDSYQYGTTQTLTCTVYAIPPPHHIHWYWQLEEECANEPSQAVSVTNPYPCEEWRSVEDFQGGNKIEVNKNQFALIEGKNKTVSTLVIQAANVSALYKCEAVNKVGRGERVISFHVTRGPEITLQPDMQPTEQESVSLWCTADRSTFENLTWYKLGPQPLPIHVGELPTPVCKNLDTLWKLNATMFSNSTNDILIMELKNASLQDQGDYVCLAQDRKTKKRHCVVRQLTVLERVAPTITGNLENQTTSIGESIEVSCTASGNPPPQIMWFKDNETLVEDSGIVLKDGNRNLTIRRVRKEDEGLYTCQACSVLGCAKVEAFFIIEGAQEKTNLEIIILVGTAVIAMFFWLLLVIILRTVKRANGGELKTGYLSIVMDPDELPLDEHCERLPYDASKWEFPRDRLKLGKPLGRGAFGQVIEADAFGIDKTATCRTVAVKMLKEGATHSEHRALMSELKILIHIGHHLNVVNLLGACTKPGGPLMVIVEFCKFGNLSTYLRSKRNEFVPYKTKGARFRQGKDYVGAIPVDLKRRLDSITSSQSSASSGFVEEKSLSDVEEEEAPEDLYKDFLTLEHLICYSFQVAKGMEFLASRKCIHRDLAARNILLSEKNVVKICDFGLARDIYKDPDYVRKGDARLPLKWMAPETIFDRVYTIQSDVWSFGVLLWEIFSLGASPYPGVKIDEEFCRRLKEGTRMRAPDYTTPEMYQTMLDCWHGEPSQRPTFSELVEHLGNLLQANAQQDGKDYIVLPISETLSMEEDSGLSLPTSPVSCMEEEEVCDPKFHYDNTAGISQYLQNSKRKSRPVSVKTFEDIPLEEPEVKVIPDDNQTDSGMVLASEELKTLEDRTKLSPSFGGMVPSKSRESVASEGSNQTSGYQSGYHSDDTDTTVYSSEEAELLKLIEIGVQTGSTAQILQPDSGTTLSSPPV

Turning to `C=CC(=O)Nc1ccccc1Nc1nc(Nc2ccc(N3CCN(C)CC3)cc2)ncc1C(=O)Nc1c(C)cccc1Cl`, the Activity is 100% in experiment [1]; 100% in experiment [2]; 100% in experiment [3]; 68% in experiment [4]; 100% in experiment [5]; 100% in experiment [6]. In addition, the Activity was determined as 100% in [7]; 94% in experiment [8]; 91% in experiment [9]; 100% in experiment [10]; 100% in [11]; 100% in experiment [12]. For the same molecule, the Activity in experiment [13], in experiment [14], in [15], in [16], in experiment [17] and in experiment [18] was 100% each time. For the same molecule, the Activity in experiment [19] worked out at 100%; in experiment [20], 94%; in experiment [21] it was 98%; in experiment [22] it was 100%.
